Measurements reported in ChEMBL document CHEMBL4346672, “Antimicrobial and KPC/AmpC inhibitory activity of functionalized benzosiloxaboroles” (Eur J Med Chem, 2019).
Values after ≈ are worked out from the molar mass of the structure shown. Active and inactive are the calls of the source. The rule behind the calls is not given here.

How the values were obtained:
[1] = Dissociation constant, pKa2 of compound in 0.1 M NaOH by potentiometric analysis; assay type: physicochemical
Klebsiella pneumoniae [2] = assay: Inhibition of beta lactamase KPC-2 in Klebsiella pneumoniae 75 assessed as potentiation of meropenem-induced antibacterial activity by measuring meropenem MIC at 16 mg/L incubated for 18 hrs by broth dilution method (reference value: […] mg/L)
Candida parapsilosis = assay: Antifungal activity against Candida parapsilosis ATCC 22019 assessed as decrease in fungal cell growth at 0.78 to 12.5 mg/L incubated for 24 hrs by CLSI broth dilution method; assay type: functional; conditions: Lodderomyces parapsilosis, ATCC 22019, 24 h
Procedure, shortened: (§1)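 Yeast broth dilution in RPMI 1640 with 2% glucose, compounds in DMSO. Yeasts pre-grown on Sabouraud dextrose agar. Growth read after 35 °C, 24 h.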

Candida tropicalis [3] = assay: Antifungal activity against Candida tropicalis IBA 171 assessed as decrease in fungal cell growth at 0.78 to 12.5 mg/L incubated for 24 hrs by CLSI broth dilution method; assay type: functional; conditions: IBA 171, 24 h; procedure, shortened: as §1
Pichia kudriavzevii = assay: Antifungal activity against Candida krusei ATCC 6258 assessed as decrease in fungal cell growth at 0.78 to 12.5 mg/L incubated for 24 hrs by CLSI broth dilution method; assay type: functional; conditions: ATCC 6258, 24 h; procedure, shortened: as §1
Candida tropicalis [4] = assay: Antifungal activity against Candida tropicalis IBA 171 assessed as diameter of zone inhibition incubated for 24 hrs by CLSI disc diffusion method; assay type: functional
Procedure, shortened: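 Yeast disc diffusion on Mueller-Hinton agar supplemented with 2% glucose and 0.5 mg/L methylene blue. Compounds in DMSO. Yeasts subcultured on Sabouraud dextrose agar before testing. Zones read after 35 °C, 24 h.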

Staphylococcus aureus = assay: Bactericidal activity against Staphylococcus aureus ATCC 6538P measured after 18 hrs by CLSI broth dilution method; assay type: functional
Procedure, shortened: (§2)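 Strains stored at -80 °C and subcultured twice on tryptic soy agar before testing. Compounds dissolved in DMSO. […] MBC then determined per CLSI recommendations.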

[5] = tested on: Staphylococcus epidermidis; assay: Bactericidal activity against Staphylococcus epidermidis ATCC 12228 measured after 18 hrs by CLSI broth dilution method; assay type: functional; conditions: ATCC 12228, 18 h; procedure, shortened: as §2
Enterococcus faecalis = assay: Antibacterial activity against Enterococcus faecalis ATCC 29212 assessed as diameter of zone inhibition measured after 18 hrs by CLSI disc diffusion method; assay type: functional
Procedure, shortened: (§3)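 Disc diffusion on Mueller-Hinton II agar. Compounds dissolved in DMSO. Strains stored at -80 °C and subcultured twice on tryptic soy agar before testing. Inhibition zones read after 35 °C, 18 h.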

Enterococcus faecium = assay: Antibacterial activity against Enterococcus faecium ATCC 6057 assessed as diameter of zone inhibition measured after 18 hrs by CLSI disc diffusion method; assay type: functional; procedure, shortened: as §3
[6] = tested on: Bordetella bronchiseptica; assay: Antibacterial activity against Bordetella bronchiseptica ATCC 4617 measured after 18 hrs by CLSI broth dilution method; assay type: functional; conditions: ATCC 4617, 18 h
Procedure, shortened: (§4)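 Broth MIC in Mueller-Hinton II broth following CLSI, compounds dissolved in DMSO. Strains subcultured twice on tryptic soy agar before testing. Growth read after 35 °C, 18 h.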

Acinetobacter baumannii [7] = assay: Antibacterial activity against Acinetobacter baumannii ATCC 19606 measured after 18 hrs by CLSI broth dilution method; assay type: functional; conditions: ATCC 19606, 18 h; procedure, shortened: as §4
Proteus mirabilis [8] = assay: Antibacterial activity against Proteus mirabilis ATCC 12453 assessed as diameter of zone inhibition measured after 18 hrs by CLSI disc diffusion method; assay type: functional; procedure, shortened: as §3
[9] = tested on: Bordetella bronchiseptica; assay: Antibacterial activity against Bordetella bronchiseptica ATCC 4617 assessed as diameter of zone inhibition measured after 18 hrs by CLSI disc diffusion method; assay type: functional; procedure, shortened: as §3
Klebsiella pneumoniae [10] = assay: Antibacterial activity against Klebsiella pneumoniae ATCC 13883 assessed as fold reduction of MIC in presence of efflux pump inhibitor PAbetaN incubated for 18 hrs by broth microdilution method; assay type: functional
Procedure, shortened: (§5)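 MICs determined with and without PAβN at 50 mg/L in Mueller-Hinton broth containing 1 mM MgSO₄. 2-fold serial dilutions per CLSI. Fold change taken from the paired MICs after 35 °C, 18 h.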

Proteus mirabilis [11] = assay: Antibacterial activity against Proteus mirabilis ATCC 12453 assessed as fold reduction of MIC in presence of efflux pump inhibitor PAbetaN incubated for 18 hrs by broth microdilution method; assay type: functional; procedure, shortened: as §5
Serratia marcescens [12] = assay: Antibacterial activity against Serratia marcescens ATCC 13880 assessed as fold reduction of MIC in presence of efflux pump inhibitor PAbetaN incubated for 18 hrs by broth microdilution method; assay type: functional; procedure, shortened: as §5
Pseudomonas aeruginosa = assay: Antibacterial activity against Pseudomonas aeruginosa ATCC 27853 assessed as fold reduction of MIC in presence of efflux pump inhibitor PAbetaN incubated for 18 hrs microdilution method; assay type: functional; procedure, shortened: as §5
Acinetobacter baumannii [13] = assay: Antibacterial activity against Acinetobacter baumannii ATCC 19606 assessed as fold reduction of MIC in presence of efflux pump inhibitor PAbetaN incubated for 18 hrs by broth microdilution method; assay type: functional; procedure, shortened: as §5
Klebsiella pneumoniae [14] = assay: Inhibition of beta lactamase KPC-2 in Klebsiella pneumoniae 75 assessed as potentiation of ceftazidime-induced antibacterial activity by measuring ceftazidime MIC at 16 mg/L incubated for 18 hrs by broth dilution method (reference value: […] mg/L)
Klebsiella pneumoniae [15] = assay: Inhibition of beta lactamase KPC-3 in Klebsiella pneumoniae 83 assessed as potentiation of ceftazidime-induced antibacterial activity by measuring ceftazidime MIC at 16 mg/L incubated for 18 hrs by broth dilution method (reference value: >[…] mg/L)
Klebsiella pneumoniae [16] = assay: Inhibition of beta lactamase SHV-12 in Klebsiella pneumoniae ATCC 700603 assessed as potentiation of ceftazidime-induced antibacterial activity by measuring ceftazidime MIC at 16 mg/L incubated for 18 hrs by broth dilution method (reference value: […] mg/L)
Klebsiella pneumoniae [17] = assay: Inhibition of beta lactamase KPC-3 in Klebsiella pneumoniae 81 assessed as potentiation of meropenem-induced antibacterial activity by measuring meropenem MIC at 16 mg/L incubated for 18 hrs by broth dilution method (reference value: […] mg/L)
[18] = Cytotoxicity against human MRC5 cells assessed as cell viability at 1 ug/ml incubated for 72 hrs by MTT assay; assay type: cell-based; conditions: read-out: Activity
Procedure, shortened: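 MRC-5 pd30 human fibroblasts grown in MEM with 10% FBS, 2 mM L-glutamine, penicillin/streptomycin and 1% non-essential amino acids at 37 °C, 5% CO2. Exponentially growing cells trypsinized and seeded at 8×10^3 cells/well, then dosed 18 h later with 2-fold dilutions (0.5% DMSO final) for 72 h. MTT (1 mg/ml final) added for 1 h at 37 °C, formazan dissolved in DMSO, OD read at 570 nm. Four replicates, expressed as % viable versus control.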

Klebsiella pneumoniae [19] = conditions: ATCC 13883
Serratia marcescens [20] = conditions: ATCC 13880

Structure (SMILES): C[Si]1(C)OB(O)c2cc3c(c(F)c21)COB3O
- pKa [1]: 8.6
- MIC (Klebsiella pneumoniae [2]): 32 µg/mL
- MIC (Candida parapsilosis): 50 µg/mL (≈ 198 µM)
- MIC (Candida tropicalis [3]): 100 µg/mL (≈ 397 µM)
- MIC (Pichia kudriavzevii): > 400 µg/mL
- diameter of the inhibition zone (DIZ) (Candida tropicalis [4]): inactive
- MBC (Staphylococcus aureus): 400 µg/mL (≈ 1590 µM)
- MBC [5]: 400 µg/mL (≈ 1590 µM)
- diameter of the inhibition zone (DIZ) (Enterococcus faecalis): 18 mm
- diameter of the inhibition zone (DIZ) (Enterococcus faecium): 16 mm
- MIC [6]: 200 µg/mL (≈ 794 µM)
- MIC (Acinetobacter baumannii [7]): > 400 µg/mL
- diameter of the inhibition zone (DIZ) (Proteus mirabilis [8]): inactive
- diameter of the inhibition zone (DIZ) [9]: 13 mm
- fold change (FC) (Klebsiella pneumoniae [10]): 32
- fold change (FC) (Proteus mirabilis [11]): 8
- fold change (FC) (Serratia marcescens [12]): 16
- fold change (FC) (Pseudomonas aeruginosa): 8
- fold change (FC) (Acinetobacter baumannii [13]): 8
- MIC (Klebsiella pneumoniae [14]): > 64 µg/mL
- MIC (Klebsiella pneumoniae [15]): > 64 µg/mL
- MIC (Klebsiella pneumoniae [16]): 32 µg/mL
- MIC (Klebsiella pneumoniae [17]): 8 µg/mL
- viability at 72 h, 1 ug/ml [18]: 112%
- DIZ (Klebsiella pneumoniae [19]): inactive
- DIZ (Serratia marcescens [20]): inactive
